From ChEMBL document CHEMBL4699431, “Design and synthesis of substituted (1-(benzyl)-1H-1,2,3-triazol-4-yl)(piperazin-1-yl)methanone conjugates: study on their apoptosis inducing ability and tubulin polymerization inhibition” (RSC Med Chem, 2020)
Activity calls are given as the source filed them. The rule behind the calls is not given here.

Tests used:
NCI-H460 = test: Cytotoxicity against human NCI-H460 cells assessed as reduction in cell viability incubated for 48 hrs by MTT assay; format: functional, cell-based; conditions: NCI-H460, 48 h
In short: (§1)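 Cells plated at 3000-4500 per well and treated after 24 h. DMSO stocks (20 mM) were diluted in medium to final DMSO <0.1%, twofold series […], 48 h. MTT (0.5 mg/mL) was added for 4 h, formazan dissolved in DMSO, absorbance read at 570 nm.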

BT-474 [1] = test: Induction of mitochondrial membrane potential loss in human BT-474 cells assessed as depolarized cell population (P2) at 0.5 uM incubated for 48 hrs by JC1 staining based flow cytometry (reference value: 0.48 %); format: functional
In short: (§2)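 Cells (1x10⁶/mL) adhered overnight, then exposed to 0.5, 1 and 2.5 μM for 48 h. Collected, PBS-washed, incubated with JC-1 dye (1 μM) for 30 min at 37 °C, washed twice, trypsinized, centrifuged and read by flow cytometry.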

BT-474 [2] = test: Induction of mitochondrial membrane potential loss in human BT-474 cells assessed as depolarized cell population (P1) at 2.5 uM incubated for 48 hrs by JC1 staining based flow cytometry (reference value: 98.09 %); format: functional; in short: as §2
BT-474 [3] = test: Induction of mitochondrial membrane potential loss in human BT-474 cells assessed as depolarized cell population (P2) at 1 uM incubated for 48 hrs by JC1 staining based flow cytometry (reference value: 0.48 %); format: functional; in short: as §2
BT-474 [4] = test: Cell cycle arrest in human BT-474 cells assessed as increase in accumulation in S phase at 1 uM by propidium iodide staining based flow cytometry(reference value: 2.22%); format: functional
In short: (§3)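 Seeded at 1 x 10⁵ cells/well, after 24 h serum-starved 6 h to synchronize, then returned to FBS-containing medium and treated at 0.5, 1 and 2.5 μM. Harvested cells were PBS-washed, fixed in ice-cold 70% ethanol, stained with propidium iodide (50 μg/mL) plus RNase A for 20 min at 37 °C in the dark. About 10,000 events analysed by flow cytometry.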

BT-474 [5] = test: Induction of morphological changes in human BT-474 cells assessed as […] incubated for 48 hrs by phase-contrast microscope method; format: functional, cell-based; conditions: dose microM 0.5-2.5, time 48.0 hrs
In short: (§4)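 Plated at 5×10^4 cells/well, dosed after 24 h at 0.5, 1 and 2.5 μM. After 48 h, morphology was examined and photographed under phase-contrast microscopy.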

BT-474 [6] = test: Induction of mitochondrial membrane potential loss in human BT-474 cells assessed as depolarized cell population (P1) at 0.5 uM incubated for 48 hrs by JC1 staining based flow cytometry (reference value: 98.09 %); format: functional; in short: as §2
HaCaT = test: Cytotoxicity against human HaCaT cells assessed as reduction in cell viability incubated for 48 hrs by MTT assay; format: functional, cell-based; in short: as §1
HeLa = test: Cytotoxicity against human HeLa cells assessed as reduction in cell viability incubated for 48 hrs by MTT assay; format: functional, cell-based; in short: as §1
BT-474 [7] = test: Cell cycle arrest in human BT-474 cells assessed as decrease in G0/G1 accumulation in phase at 0.5 uM by propidium iodide staining based flow cytometry(reference value: 60.53%); format: functional; parameters: scale not given: the % may be the effect or the level left; in short: as §3
BT-474 [8] = test: Inhibition of clonogenicity in human BT-474 cells assessed as reduction in colony formation measured after 7 days by crystal violet staining; format: functional, cell-based; conditions: dose microM 0.5-2.5, time 7.0 day
In short: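 100 cells/well in 6-well plates; after overnight attachment, treated 12 h, then grown in fresh medium at 37 °C, 5% CO₂ with medium changed every 2 days. Colonies fixed and stained with 1% crystal violet in methanol for 3 h, counted by imaging, expressed as percent of untreated control.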

BT-474 [9] = test: Induction of mitochondrial membrane potential loss in human BT-474 cells assessed as depolarized cell population (P2) at 2.5 uM incubated for 48 hrs by JC1 staining based flow cytometry (reference value: 0.48 %); format: functional; in short: as §2
BT-474 [10] = test: Induction of morphological changes in human BT-474 cells assessed as cell shrinkage incubated for 48 hrs by phase-contrast microscope method; format: functional, cell-based; conditions: dose microM 0.5-2.5, time 48.0 hrs; in short: as §4
BT-474 [11] = test: Cell cycle arrest in human BT-474 cells assessed as increase in accumulation in G2/M phase at 2.5 uM by propidium iodide staining based flow cytometry(reference value: 19.35%); format: functional; in short: as §3
BT-474 [12] = test: Induction of apoptosis in human BT-474 cells assessed as chromatin damage at 0.5 to 2.5 uM incubated for 24 hrs by DAPI staining based DAPI staining based confocal microscopic analysis; format: functional, cell-based; conditions: dose microM 0.5-2.5, time 24.0 hrs
BT-474 [13] = test: Cell cycle arrest in human BT-474 cells assessed as increase in accumulation in G1 phase at 2.5 uM by propidium iodide staining based flow cytometry(reference value: 4.06%); format: functional; in short: as §3
Tubulin (Homo sapiens) = Tubulin (Homo sapiens) (UniProt P68371+Q9H4B7+P0DPH7+P68366+Q13509+Q71U36+P04350+Q3ZCM7+P07437+P68363+Q9BQE3+Q6PEY2+Q13885+Q9BVA1+Q9BUF5); test: Inhibition of tubulin (unknown origin) polymerization by cell free in vitro assay; format: protein-complex assay
BT-474 [14] = test: Cell cycle arrest in human BT-474 cells assessed as increase in accumulation in G2/M phase at 0.5 uM by propidium iodide staining based flow cytometry(reference value: 19.35%); format: functional; in short: as §3
BT-474 [15] = test: Cell cycle arrest in human BT-474 cells assessed as increase in accumulation in G1 phase at 1 uM by propidium iodide staining based flow cytometry(reference value: 4.06%); format: functional; in short: as §3
BT-474 [16] = test: Cell cycle arrest in human BT-474 cells assessed as decrease in G0/G1 accumulation in phase at 1 uM by propidium iodide staining based flow cytometry(reference value: 60.53%); format: functional; parameters: scale not given: the % may be the effect or the level left; in short: as §3
BT-474 [17] = test: Induction of mitochondrial membrane potential loss in human BT-474 cells assessed as depolarized cell population (P1) at 1 uM incubated for 48 hrs by JC1 staining based flow cytometry (reference value: 98.09 %); format: functional; in short: as §2
BT-474 [18] = test: Cytotoxicity against human BT-474 cells assessed as reduction in cell viability incubated for 48 hrs by MTT assay; format: functional, cell-based; conditions: BT-474, 48 h; in short: as §1
MCF7 = test: Cytotoxicity against human MCF-7 cells assessed as reduction in cell viability incubated for 48 hrs by MTT assay; format: functional, cell-based; conditions: MCF7, 48 h; in short: as §1
BT-474 [19] = test: Induction of apoptosis in human BT-474 cells assessed as chromatin condensation at 0.5 to 2.5 uM incubated for 24 hrs by DAPI staining based DAPI staining based confocal microscopic analysis; format: functional, cell-based; conditions: dose microM 0.5-2.5, time 24.0 hrs
BT-474 [20] = test: Induction of apoptosis in human BT-474 cells assessed as non-uniform distribution of chromatin incubated for 48 hrs by acridine orange/ethidium bromide double staining-based fluorescence microscopic analysis; format: functional, cell-based; conditions: dose microM 0.5-2.5, time 48.0 hrs
In short: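 Plated at 5×10^4 cells/well, treated after 24 h and held 48 h at 37 °C, 5% CO₂. Acridine orange and ethidium bromide (10 µg/mL each) added in equal volumes, then cells viewed by fluorescence microscopy at 200x.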

BT-474 [21] = test: Cell cycle arrest in human BT-474 cells assessed as increase in accumulation in S phase at 2.5 uM by propidium iodide staining based flow cytometry(reference value: 2.22%); format: functional; in short: as §3
BT-474 [22] = test: Cell cycle arrest in human BT-474 cells assessed as increase in accumulation in G2/M phase at 1 uM by propidium iodide staining based flow cytometry(reference value: 19.35%); format: functional; in short: as §3

## O=C(c1cn(Cc2cccc(Oc3ccccc3)c2)nn1)N1CCN(S(=O)(=O)c2ccc(Br)cc2)CC1
NCI-H460
  IC50: 4880 nM
BT-474 [1]
  Activity: 50.48%
BT-474 [2]
  Activity: 10.81%
BT-474 [3]
  Activity: 61.44%
BT-474 [4]
  Activity: 5.85%
BT-474 [5]
  Activity: Active
BT-474 [6]
  Activity: 50.26%
HaCaT
  IC50: 3680 nM
HeLa
  IC50: 1020 nM
BT-474 [7]
  Activity: 10.83%
BT-474 [8]
  inhibition: Dose-dependent effect
BT-474 [9]
  Activity: 89.84%
BT-474 [10]
  Activity: Active
BT-474 [11]
  Activity: 63.41%
BT-474 [12]
  Activity: Active
BT-474 [13]
  Activity: 11.3%
Tubulin (Homo sapiens)
  inhibition: Active
BT-474 [14]
  Activity: 58.93%
BT-474 [15]
  Activity: 9.41%
BT-474 [16]
  Activity: 9.64%
BT-474 [17]
  Activity: 41.46%
BT-474 [18]
  IC50: 990 nM
MCF7
  IC50: 2340 nM
BT-474 [19]
  Activity: Active
BT-474 [20]
  Activity: Dose-dependent effect
BT-474 [21]
  Activity: 5.57%
BT-474 [22]
  Activity: 62.72%
